Reference: ChEMBL document CHEMBL3259704, “Second generation steroidal 4-aminoquinolines are potent, dual-target inhibitors of the botulinum neurotoxin serotype A metalloprotease and P. falciparum malaria” (J Med Chem, 2014)

Assays:
[1] = Selectivity index, ratio of IC50 for human HepG2 cells to IC50 for CQ, MFQ-susceptible Plasmodium falciparum D6 clone Sierra 1/UNC isolate; format: toxicity, cell-based; conditions: read-out: Ratio IC50
[2] = target: Botulinum neurotoxin type A (Clostridium botulinum) (UniProt P0DPI0); test: Inhibition of Clostridium botulinum recombinant BoNT/A light chain using N-terminal acetylated, C-terminal aminated SNAP-25 (187-203) as substrate at 20 uM by reverse-phase HPLC analysis
Sequence of Botulinum neurotoxin type A (Clostridium botulinum) (P0DPI0 2-448 limits assumed): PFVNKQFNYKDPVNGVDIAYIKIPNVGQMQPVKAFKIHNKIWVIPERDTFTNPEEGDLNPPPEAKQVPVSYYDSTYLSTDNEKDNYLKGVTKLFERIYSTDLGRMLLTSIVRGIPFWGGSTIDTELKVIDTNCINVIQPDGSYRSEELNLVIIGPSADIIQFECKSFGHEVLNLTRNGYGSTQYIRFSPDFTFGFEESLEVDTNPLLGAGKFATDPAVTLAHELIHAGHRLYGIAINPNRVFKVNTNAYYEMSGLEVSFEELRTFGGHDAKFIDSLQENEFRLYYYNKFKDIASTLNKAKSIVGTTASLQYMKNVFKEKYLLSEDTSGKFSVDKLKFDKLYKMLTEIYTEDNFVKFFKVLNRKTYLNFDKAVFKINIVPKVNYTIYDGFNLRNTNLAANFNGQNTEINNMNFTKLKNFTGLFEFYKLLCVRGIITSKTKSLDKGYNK
Procedure, shortened: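 Recombinant BoNT/A LC with SNAP-25 187–203 peptide substrate in 40 mM HEPES–0.05% Tween, pH 7.3, with 0.5 mg/mL BSA and 50 μM excess Zn, at 37 °C. Quenched with TFA; reverse-phase HPLC product/substrate peak areas give percent inhibition, run in duplicate.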

[3] = target: Botulinum neurotoxin type A (Clostridium botulinum) (UniProt P0DPI0); test: Inhibition of Clostridium botulinum BoNT/A-mediated SNAP-25 cleavage in chicken embryo neurons assessed as intact SNAP-25 level at […] preincubated for 45 mins followed by co-incubation with BoNT/A for 3.5 hrs by western blot analysis in presence of 5 uL of 100 nM antibiotic bafilomycin; parameters: scale not given: the % may be the effect or the level left
[4] = system: Plasmodium falciparum; test: Antimalarial activity against CQ-resistant, MFQ-susceptible Plasmodium falciparum W2 clone Indochina 1 isolate assessed as inhibition of parasite proliferation by MSF assay; format: functional, organism-based
Procedure, shortened: (§1)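 SYBR Green I fluorescence (MSF) microtiter drug-sensitivity assay: malarial DNA content is the measure of in vitro parasite proliferation. Resistance index is the IC90 ratio of the resistant strain to D6.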

[5] = target: Botulinum neurotoxin type A (Clostridium botulinum) (UniProt P0DPI0); test: Inhibition of Clostridium botulinum BoNT/A-mediated SNAP-25 cleavage in chicken embryo neurons assessed as intact SNAP-25 level at […] preincubated for 45 mins followed by co-incubation with BoNT/A for 3.5 hrs by western blot analysis; parameters: scale not given: the % may be the effect or the level left
[6] = target: Botulinum neurotoxin type A (Clostridium botulinum) (UniProt P0DPI0); test: Inhibition of Clostridium botulinum BoNT/A-mediated SNAP-25 cleavage in chicken embryo neurons assessed as intact SNAP-25 level at […] preincubated for 45 mins followed by co-incubation with BoNT/A for 3.5 hrs by western blot analysis in presence of 25 uL of 100 nM antibiotic bafilomycin; parameters: scale not given: the % may be the effect or the level left
[7] = Selectivity index, ratio of IC50 for human HepG2 cells to IC50 for CQ-resistant, MFQ-susceptible Plasmodium falciparum W2 clone Indochina 1 isolate; format: toxicity, cell-based; conditions: read-out: Ratio IC50
[8] = system: Plasmodium falciparum; test: Resistance index, ratio of IC90 for CQ-resistant, MFQ-susceptible Plasmodium falciparum W2 clone Indochina 1 isolate to IC90 for CQ, MFQ-susceptible Plasmodium falciparum D6 clone Sierra 1/UNC isolate; format: functional; procedure, shortened: as §1
[9] = system: Plasmodium falciparum; test: Antimalarial activity against CQ, MFQ-resistant Plasmodium falciparum TM91C235 clone Southeast asian isolate assessed as inhibition of parasite proliferation by MSF assay; format: functional, organism-based; procedure, shortened: as §1
[10] = system: Plasmodium falciparum; test: Antimalarial activity against CQ, MFQ-susceptible Plasmodium falciparum D6 clone Sierra 1/UNC isolate assessed as inhibition of parasite proliferation by MSF assay; format: functional, organism-based; procedure, shortened: as §1
[11] = Selectivity index, ratio of IC50 for human HepG2 cells to IC50 for CQ, MFQ-resistant Plasmodium falciparum TM91C235 clone Southeast asian isolate; format: toxicity, cell-based; conditions: read-out: Ratio IC50
[12] = system: Plasmodium falciparum; test: Resistance index, ratio of IC90 for CQ, MFQ-resistant Plasmodium falciparum TM91C235 clone Southeast asian isolate to IC90 for CQ, MFQ-susceptible Plasmodium falciparum D6 clone Sierra 1/UNC isolate; format: functional; procedure, shortened: as §1
[13] = target: Botulinum neurotoxin type A (Clostridium botulinum, UniProt P0DPI0); test: Inhibition of Clostridium botulinum recombinant BoNT/A light chain using N-terminal acetylated, C-terminal aminated SNAP-25 (187-203) as substrate by reverse-phase HPLC analysis
Sequence of Botulinum neurotoxin type A (P0DPI0 2-448 limits assumed): as above
Procedure, shortened: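 Same HPLC LC cleavage assay (pH 7.3 HEPES/Tween, BSA, excess Zn, 37 °C). […] Ki comes from velocity versus substrate at several inhibitor levels, globally fit to a competitive model.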

[14] = system: HepG2; test: Cytotoxicity against human HepG2 cells assessed as cell viability after 48 hrs by MTT assay; format: cell-based; conditions: HepG2, 48 h
[15] = system: Liver microsome; test: Half life in human liver microsomes; format: ADME; conditions: microsomes
[16] = system: Liver; test: (§2) Half life in mouse liver microsomes; format: ADME; conditions: microsomes
[17] = system: PBMC; test: Cytotoxicity against human PBMC assessed as inhibition of cell survival after 72 hrs; format: cell-based
Procedure, shortened: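 PBMC from heparinized healthy-donor blood (Histopaque) in RPMI-1640 with 10% FCS and PHA stimulation, 200 000 cells/well, with compounds in DMSO, 72 h at 37 °C, 6% CO2.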

[18] = as §2; format: ADME; conditions: liver microsomes

Structure (SMILES) | selectivity ratio [1] | inhibition [2] | IC90 [4] | selectivity ratio [7] | Ratio [8] | IC50 [9] | IC90 [9] | IC50 [10] | IC90 [10] | selectivity ratio [11] | Ratio [12] | IC50 [13] | IC50 [14] | t1/2 [15] | t1/2 [16] | IC50 [17] | IC50 [4] | further results
CC(=O)N[C@@H]1CC[C@@]2(C)[C@@H](C1)C[C@@H](OC(C)=O)[C@@H]1[C@@H]2C[C@H](OC(C)=O)[C@]2(C)[C@@H]([C@H](C)CCCNCCNc3ccnc4cc(Cl)ccc34)CC[C@@H]12 | 116 | 74% | 62.2 nM | 126 | 1.96 | 15.2 nM | 34.6 nM | 16.6 nM | 31.8 nM | 126 | 1.09 | 2460 nM | 1920 nM | – | – | – | – | Activity [3]: 28%; Activity [5]: 16%; Activity [6]: 36%
CC(=O)O[C@H]1C[C@H]2[C@@H]([C@H](OC(C)=O)C[C@@H]3C[C@H](O)CC[C@@]32C)[C@@H]2CC[C@H]([C@H](C)CCCNCCNc3ccnc4cc(Cl)ccc34)[C@@]12C | 938 | 69.4% | 10.7 nM | 415 | 2.08 | 6.71 nM | 13.3 nM | 2.91 nM | 5.13 nM | 407 | 2.58 | 4680 nM | 2730 nM | 7 min | 30 min | 2810 nM | – | –
CC(=O)O[C@H]1C[C@H]2[C@@H]([C@H](OC(C)=O)C[C@@H]3CC(=O)CC[C@@]32C)[C@@H]2CC[C@H]([C@H](C)CCCNCCCNc3ccnc4cc(Cl)ccc34)[C@@]12C | 182 | 72.9% | 12.1 nM | 161 | 1.21 | 9.19 nM | 18.1 nM | 6.12 nM | 10 nM | 121 | 1.81 | 2320 nM | 1110 nM | 14 min | 6 min | 2610 nM | 6.89 nM | –
CC(=O)O[C@H]1C[C@H]2[C@@H]([C@H](OC(C)=O)C[C@@H]3C[C@H](NS(C)(=O)=O)CC[C@@]32C)[C@@H]2CC[C@H]([C@H](C)CCCNCCCNc3ccnc4cc(Cl)ccc34)[C@@]12C | 119 | 72.9% | 96.4 nM | 130 | 1.29 | 30.3 nM | 56.2 nM | 37.5 nM | 74.7 nM | 147 | 0.75 | 3250 nM | 4460 nM | 11 min | 47 min | – | 34.4 nM | –
CC(=O)O[C@H]1C[C@H]2[C@@H]([C@H](OC(C)=O)C[C@@H]3C[C@H](NS(C)(=O)=O)CC[C@@]32C)[C@@H]2CC[C@H]([C@H](C)CCCN(C)CCNc3ccnc4cc(Cl)ccc34)[C@@]12C | 2710 | 33.8% | 16.8 nM | 1190 | 1.65 | 6.59 nM | 12.6 nM | 5.35 nM | 10.2 nM | 2200 | 1.24 | 25000 nM | 14500 nM | 14 min | 47 min | – | 12.1 nM | –
CC(=O)O[C@H]1C[C@H]2[C@@H]([C@H](OC(C)=O)C[C@@H]3CC(=O)CC[C@@]32C)[C@@H]2CC[C@H]([C@H](C)CCCNCCNc3ccnc4cc(Cl)ccc34)[C@@]12C | 571 | 67.1% | 14.1 nM | 299 | 3.09 | 17.6 nM | 36.8 nM | 3.38 nM | 4.56 nM | 109 | 8.06 | 5700 nM | 1930 nM | 6 min | 13 min | 52200 nM | 6.47 nM | –
CC(=O)O[C@H]1C[C@H]2[C@@H]([C@H](OC(C)=O)C[C@@H]3C[C@H](N(C)C)CC[C@@]32C)[C@@H]2CC[C@H]([C@H](C)CCCN(C)CCNc3ccnc4cc(Cl)ccc34)[C@@]12C | 3920 | 85.5% | 1.35 nM | 6820 | 0.51 | 2.9 nM | 3.32 nM | 2.35 nM | 2.63 nM | 3180 | 1.26 | 2270 nM | 9210 nM | 27 min | – | 2520 nM | 1.35 nM | half-life [18]: 60 min
CC(=O)O[C@H]1C[C@H]2[C@@H]([C@H](OC(C)=O)C[C@@H]3C[C@H](N)CC[C@@]32C)[C@@H]2CC[C@H]([C@H](C)CCCN(CCC[C@@H](C)[C@H]3CC[C@H]4[C@@H]5[C@H](OC(C)=O)C[C@@H]6C[C@H](N)CC[C@]6(C)[C@H]5C[C@H](OC(C)=O)[C@]34C)CCNc3ccnc4cc(Cl)ccc34)[C@@]12C | 19 | 82.2% | 105 nM | 21 | 0.92 | 85.9 nM | 175 nM | – | 114 nM | 19 | 1.54 | 3050 nM | 1650 nM | – | – | – | 78 nM | Activity [3]: 96%; Activity [5]: 89%; Activity [6]: 93%
